The values below come from ChEMBL document CHEMBL4513216, “Probing the Open Global Health Chemical Diversity Library for Multistage-Active Starting Points for Next-Generation Antimalarials” (ACS Infect Dis, 2020).

The nature of the data set: Toxicity liver stage against HepG2, at 10uM. It counts as cell-based. Also noted: test concentration 10 uM, cell line HepG2-A16-CD81EGFP. The settings on record: human, HepG2-A16-CD81EGFP cells; read-out: INHIBITION
The gist of the method:
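Uninfected HepG2-A16-CD81EGFP cells, 3 × 10^3 per well, 1536-well, plated on prespotted compound at 10 μM final, parasite-free screening media added to match infected plates; puromycin 10 μM positive, DMSO 0.5% negative; run in parallel with 48 h PbLuc assay at 37 °C, 5% CO2; viability by CellTiter-Glo luminescence, normalized to controls.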
Take `Oc1cccc(-c2cc(CC3(N(CC4CC4)CC4CC4)COC3)no2)c1`: the cytotoxicity at 10 µM was determined as 6.15%.
Then `COc1ccc2c(c1)CN(CC1CC1)C(=O)CCN2CC(C)(C)O`, with -13.9%; and `O=c1c(NCCc2ccc(O)cc2)c(NCc2ccccn2)c1=O`, with -2.72%; and `COc1ccc(CC(=O)Nc2ccc3ncn(C)c(=O)c3c2)cc1`, with 1.29%.
The value for `Cc1ccsc1C(=O)N1CC2CC1(C(=O)NCC1CC1)C2` was -4.78%.
Regarding `NC(=O)N1C[C@@H]2CN(C(=O)c3ccco3)C[C@@H]2C1`, the cytotoxicity at 10 µM is -2.54%.
Then `O=C(c1ccoc1)N1CCC2(CC1)COC(COCc1ccccn1)C2` (configuration not stated), with -138%; and `Cc1cccc(C(=O)N2CCC3(CC2)CC(c2ccccc2)C(=O)N3)c1` (configuration not stated), with 17.8%; and `Cc1nc(CO[C@@H]2CN(Cc3ccc(F)cc3)[C@@H]3COC[C@@H]32)cs1`, with 5.42%.
The value for `COC[C@@]12CCO[C@@H]1CCN(C(=O)CCc1ccccc1Cl)C2` was 7.69%.
On to `CS(=O)(=O)NC[C@]12COC[C@H]1CN(C(=O)c1cnccn1)C2`, for which the cytotoxicity at 10 µM is 6.3%.
The value for `CN(Cc1cn2c(n1)CN(C(=O)c1cccn1C)CC2)Cc1ccco1` was 2.75%; that for `CNC(=O)C1Cn2ccnc2C2(CCN(Cc3csc(C)n3)CC2)O1` (configuration not stated) was -151%; that for `CC(C)=CCC/C(C)=C/CC(C)(C)CNCc1ccco1` was -23.7%.
The value for `CN(C)c1ncc(-c2cc(C(=O)O)n(CC3CC3)c2)cn1` was -9.23%; that for `Cn1cc(CN2CC3(CCN(C(=O)c4cscn4)C3)C2)cn1` was -11.9%.
Regarding `Cc1n[nH]c(C)c1S(=O)(=O)N(C)Cc1nn(C)c(Cl)c1Cl`, the cytotoxicity at 10 µM was found to be 0.303%.
The value for `Cc1cccc2c1cnn2CCC(=O)NCc1csc(C2CC2)n1` was 4.22%; that for `Cn1cnc(S(=O)(=O)N2CCCC2c2ccnc3nccn23)c1` (configuration not stated) was 6.28%; that for `O=C1NC2(CCN(C(=O)CN3CCOCC3)CC2)Nc2ccc(Cl)cc21` was 0.961%.
Then `CCN(C)S(=O)(=O)NCC(O)c1c(Cl)cccc1Cl` (configuration not stated), with 8.17%.
Then `CC(CNS(C)(=O)=O)Oc1cccc(Cl)c1` (configuration not stated), with 4.6%; and `Cc1ccc(Br)cc1S(=O)(=O)NCCc1nnc[nH]1`, with -5.89%.
As for `O=C(NC1CCCN(Cc2c(F)cccc2F)C1)c1cnccn1` (configuration not stated), the cytotoxicity at 10 µM is -1.62%.
In the case of `CCC(NC(=O)CN(C)Cc1ccc(C)o1)c1ccc(C)cc1` (configuration not stated), the cytotoxicity at 10 µM worked out at 3.97%.
The value for `COC(=O)C(C)Sc1nnnn1C1CCOCC1` (configuration not stated) was -10.5%; that for `COc1ccc(C(=O)NC2CC2)c(OC)c1` was -3.51%.
The value for `CCCC(NC(=O)c1cncc(C)c1)c1nnn[nH]1` (configuration not stated) was -15.5%; that for `CNC(=O)C1Cc2ccccc2CN1CCC#N` (configuration not stated) was 6.35%; that for `CC(c1ccc(Cl)cc1)N1CCN(CCS(N)(=O)=O)CC1` (configuration not stated) was -1.37%.
The value for `CSCC(C)(O)CNC(=O)c1ccc(F)cc1Cl` (configuration not stated) was -2.79%.
With `COc1c(C2CCCN2C(=O)c2ccoc2C)c(C)nn1C` (configuration not stated), the cytotoxicity at 10 µM came to 0.243%.
For `CN1CCN(C(=O)c2cnsn2)c2ccc(F)cc21`, the cytotoxicity at 10 µM was determined as 3.47%.
Then `CCC(=O)N(CCN(C)C)Cc1ccc(F)c(F)c1`, with -4.38%; and `O=C(Nc1cn[nH]c1)N(CCO)C1CCc2ccccc21` (configuration not stated), with -8.74%; and `O=C(CCS(=O)(=O)C1CCCC1)NCCc1ccc2c(c1)OCCO2`, with -1.29%.
The value for `O=C(c1ccncc1)N1CCN(c2ccc(F)cc2Cl)CC1` was -140%.
Then `COc1ccc(CSCC(O)CO)c(Cl)c1` (configuration not stated), with -142%; and `Cc1ncsc1C(=O)N1CCN(Cc2ccccc2)CC1C` (configuration not stated), with -161%.
As for `CC(Cn1cncn1)NC(=O)NCc1csc(N(C)C)n1` (configuration not stated), the cytotoxicity at 10 µM stood at 8.42%.
For `CNS(=O)(=O)c1cccc(C(C)NCc2nccn2C(C)C)c1` (configuration not stated), the cytotoxicity at 10 µM is -12.6%.
The value for `CC(=O)c1cccc(OCCCC(=O)N(C)Cc2cccc(O)c2)c1` was -4.58%.
The value for `Cc1ccc(S(=O)(=O)NC(=O)c2cccc3c2OCCO3)c(C)c1` was 3.25%.
Consider `CC(C)(O)CN1CCN(C(=O)c2cc3ccccc3c(=O)[nH]2)CC1`, for which the cytotoxicity at 10 µM was 1.52%.
Then `c1c(CN2CCOCC2)nc2n1CCN(CC1CC1)C2`, with 2.73%; and `COCCn1cc2c(n1)C(CNC(=O)c1cc(C)[nH]c1C)OCC2` (configuration not stated), with 8.81%; and `CCN(C(=O)c1nc2c(s1)CCCN2C)C(C)C`, with 4.37%.
`Cc1cc2nc(C(=O)NCc3cccnc3N(C)C)cc(C)n2n1`: the cytotoxicity at 10 µM was -5.54%.
The value for `Cc1nc(NC(=O)N2CCCC(C(C)(C)O)C2)nn1C` (configuration not stated) was 13.5%.
Then `CNc1nc(N2CCN(C)C(CCO)C2)nc2c1CCC2` (configuration not stated), with 2.66%; and `CC(C)Oc1cc(N2CCC3(CC2)[C@H](O)C[C@@H]3O)nc(N)n1`, with -0.335%; and `CN1CCC(C(=O)NCCC2CN(c3cnn(C)c(=O)c3)CCO2)CC1` (configuration not stated), with 5.75%.
With `O=S1(=O)C[C@@H]2[C@H](C1)N(Cc1cccc(O)c1)CCN2CC1CC1`, the cytotoxicity at 10 µM came to 1.79%.
As to `CCCc1cc(NCc2cc(C)on2)n2nccc2n1`, the cytotoxicity at 10 µM was -6.85%.
The value for `CCn1c(C)nnc1SCCNC(=O)c1cnc(C(C)(C)C)nc1O` was -6.14%; that for `Cc1nnc(CN(C)C2CCN(c3cccc(-c4cscn4)c3)CC2)o1` was -7.3%.
Then `COc1ccccc1OC1CCN(C(=O)CCCN2CCOCC2)CC1`, with -177%.
The value for `Cc1ccn(CC(=O)N2CC[C@@H](c3ccc4ccccc4c3)[C@H](O)C2)n1` was 5.02%.
`c1ccc(Cn2cc(CNc3ncnc4c3CCNCC4)cn2)cc1`: the cytotoxicity at 10 µM stood at 1.99%.
The value for `CCN1CCc2[nH]cnc2C12CCN(Cc1ccc3nsnc3c1)CC2` was 3.72%; that for `O=C(CCc1cc(O)no1)N1CCCC(OCc2cccnc2)C1` (configuration not stated) was -12.7%.
Then `COc1ccc(-n2ncc(C(C)NC3CCOCC3)c2C)cc1` (configuration not stated), with 2.77%; and `O=C(C1CCC1)N1CCN(C(=O)c2cnccn2)[C@H]2CS(=O)(=O)C[C@H]21`, with -10.8%.
The value for `CC(C)(C)c1ncc2c(n1)CN(C(=O)c1ccc(-c3nc[nH]n3)cc1)C2` was -16.8%; that for `Cc1ccc(OC2(C(=O)O)CCN(C(=O)c3nc(C)oc3C)CC2)cn1` was -9.41%; that for `CCC(NC(=O)C1CCN(S(C)(=O)=O)CC1)c1ccc(OC)c(C)c1` (configuration not stated) was -10%.
Turning to `O=c1oc(-c2ccc(F)cc2)nn1CN1CCCCC1`, the cytotoxicity at 10 µM is -4.35%.
For `CCc1nnc2n1CCN(C(=O)c1cc3ccc(C)cc3[nH]1)C2`, the cytotoxicity at 10 µM is -4.87%.
The value for `COc1cccc(S(=O)(=O)NC(=O)CCC2CCCC2)c1` was 0.428%; that for `Cc1[nH]nc2ncc(C(=O)N3CCN(CCC(C)C)CC3)cc12` was 0.977%; that for `Cc1occc1C(=O)N1CCCN(Cc2nccn2C)CC1` was -1.56%.
Then `Cc1cc(C)n(CC2CN(c3ccc(C#N)cn3)CCO2)n1` (configuration not stated), with -1.56%.
The value for `Cc1cccc(-c2nc(CNC3CCc4ncnn4C3)no2)c1` (configuration not stated) was -2.09%.
Turning to `CCc1nnc2n1CCN(Cc1cc(Cl)c3c(c1)OCCCO3)C2`, the cytotoxicity at 10 µM is -5.83%.
As for `NC(=O)C1CCN(C(=O)c2ccn(-c3cccc(F)c3)n2)C1` (configuration not stated), the cytotoxicity at 10 µM is -3.05%.
The value for `COc1ccc(C(CNC(=O)NCc2csc(C)n2)N(C)C)cc1` (configuration not stated) was -5.59%; that for `CCC(=O)NCC(=O)NCC1CCN(c2cc(Cl)ccc2C)C1` (configuration not stated) was -13.2%.
Then `Cc1cc(C)c(CNC(=O)NCC2COCCO2)c(=O)[nH]1` (configuration not stated), with -3.81%.
The value for `Cc1cnn(CCC(=O)N2CCN(c3nccs3)CC2)c1` was -8.03%; that for `c1ccc(Cc2nc(CN3CCCC3Cn3cncn3)cs2)cc1` (configuration not stated) was -2.54%.
For the compound `Cc1cc(C(=O)N2CCCC2c2c(C)nn(C)c2C)no1` (configuration not stated), the cytotoxicity at 10 µM is -2.57%.
Then `CCc1ocnc1C(=O)N1CCOC(c2nc(C)n[nH]2)C1` (configuration not stated), with -12%; and `CCN1CCC(NC(=O)CN2CC(n3nc(C)cc3C)C2)CC1`, with -4.44%; and `CC(C)Cc1nc(CN2CCN(CC(O)c3ccccc3)CC2)no1` (configuration not stated), with -14.4%.
The value for `COC(=O)C(c1ccccc1)N(C)C(=O)c1ccnc(C)n1` (configuration not stated) was 1.4%; that for `CC(C)(C)c1n[nH]c(C2CN(C(=O)Cn3ccccc3=O)CCO2)n1` (configuration not stated) was -1.22%.
The value for `CCn1ccnc1CN1CCC(N(C)Cc2ncc(C)o2)C1` (configuration not stated) was -7.48%; that for `CN(C)CC1CN(Cc2nnc(-c3ccccc3Cl)o2)CCO1` (configuration not stated) was 1.56%; that for `CCOCCN1CCn2c(C)nnc2C1` was 3.34%.
Regarding `CCc1n[nH]c(C2CN(CCc3ccncc3)CCO2)n1` (configuration not stated), the cytotoxicity at 10 µM worked out at 2.17%.
Turning to `Cc1cc(C)n(C2CCCN(C(=O)c3ccc(NC4CC4)nc3)C2)n1` (configuration not stated), the cytotoxicity at 10 µM worked out at 5.25%.
With `COc1ccc(F)cc1-c1ccccc1CC1CNCCNC1=O` (configuration not stated), the cytotoxicity at 10 µM is 3.48%.
Regarding `Cn1ccc(C(=O)NC2CCC23CCN(Cc2cccnc2)CC3)c1` (configuration not stated), the cytotoxicity at 10 µM is -12.1%.
The value for `Cc1ccc(CN2CCc3onc(C(=O)N4CCCC4)c3C2)o1` was 6.28%; that for `C[C@H]1C(=O)NC[C@H]2CN(Cc3cccc(F)c3)C[C@H]21` was 0.964%; that for `COC[C@@]12CCO[C@@H]1CCN(Cc1ccccc1F)C2` was -12.9%.
Then `COCC1COCCC12CCN(Cc1cccs1)CC2` (configuration not stated), with 6.13%.
